# Hits are enriched below; roughly 2.2% of the tested compounds scored in any of these assays.
# Ecoli rRNA inh – selective bacterial rRNA inhibition in E. coli. E. coli WT GFP vs humanized-ribosome RFP mutants, fluorescence, 24 h; active compounds read low; DMSO median 0, no signal -100. GFP signal change (wild-type ribosome), % (test concentration not listed). 350,000 tested, 1.6% active. AID 720706;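 active = significant combined selectivity score with lowered wild-type GFP, culture density cut under 30%, mutant RFP and density less affected; inactive = any of these conditions unmet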
# FN deposition inh – fibronectin deposition inhibition. AH1F fibroblasts, Alexa488-fibronectin deposition fluorescence, overnight. inhibition, % at 12.6 µM. 350,000 tested, 0.086% active. AID 743247;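 active = mean inhibition across replicates of 30% or more, regardless of how many single replicates reach that level; inconclusive = mean under 30% yet at least half of replicates reach 30%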;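 note: positive control wells lacked labelled fibronectin entirely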
#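 Measured by – fluorescence 485/525 nm · System – AH1F fibroblast monolayer, labelled fibronectin deposition · Amount – 10000 cells per well · Buffer or medium – serum-reduced DMEM (2% serum) · Doses – single dose, pinned · Also added – fluorescent fibronectin at 24 nM final · Schedule – 1 h cell attachment, overnight exposure to compound and label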
# PvdQ inh – blocks Pseudomonas aeruginosa PvdQ acylase activity. inhibition, % at 10 µM. 340,000 tested, 0.063% active. purified PvdQ acylase, fluorescence plate reader; in the data active = inhibition above about 30%, passing the limit was not always enough; inconclusive = no clear call, values can overlap the other calls;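 note: 0% = vehicle neutral wells and 100% = reference inhibitor wells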
# PDI inh – inhibitors of human protein disulfide isomerase; P07237; PDI insulin aggregation turbidity, A650, 90 min; inhibition, % at 10 µM; 350,000 tested, 0.052% active;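 active = mean inhibition across replicates of 30% or more, whatever share of single replicates reach that level; inconclusive = mean inhibition below 30% while every single replicate reaches 30%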
# Env fusion inh – inhibitors of HIV Env-mediated cell fusion | HeLa-JRFL Env/CEM21 cell fusion, luciferase | inhibition, % at 12.3 µM | 360,000 tested, 1.1% active;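 active = mean replicate inhibition score of at least 50 and every replicate individually at or above 50; inconclusive = only one of the two criteria met; inactive = mean below 50 and not all replicates reaching 50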;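 note: 0% = plate neutral controls and 100% = maraviroc near 300 nM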
# ERp5 block – blocks human ERp5 reductase activity on insulin. Q15084. ERp5 insulin aggregation, absorbance 650 nm, 90 min. inhibition, % at 9.99 µM. 350,000 tested, 0.05% active;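 active = mean replicate inhibition above about 25%, with every replicate also reaching it, limit read from the data, passing the limit was not always enough; inconclusive = only one of those two criteria met; inactive = neither criterion met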
# Target sequence (Q15084 whole entry, looked up): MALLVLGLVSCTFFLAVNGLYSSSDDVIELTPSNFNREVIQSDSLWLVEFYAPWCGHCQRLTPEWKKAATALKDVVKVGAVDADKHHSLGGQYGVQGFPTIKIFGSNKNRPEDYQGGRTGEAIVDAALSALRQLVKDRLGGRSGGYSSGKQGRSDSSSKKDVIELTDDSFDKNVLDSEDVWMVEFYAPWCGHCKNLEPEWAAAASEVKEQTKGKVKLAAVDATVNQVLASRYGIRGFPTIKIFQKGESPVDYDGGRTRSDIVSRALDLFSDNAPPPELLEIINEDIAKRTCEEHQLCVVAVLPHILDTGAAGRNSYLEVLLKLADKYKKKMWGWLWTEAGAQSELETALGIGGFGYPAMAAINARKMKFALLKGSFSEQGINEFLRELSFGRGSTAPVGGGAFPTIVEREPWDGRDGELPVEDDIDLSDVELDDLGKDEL
# * marks the source's active call; other numbers are inactive results; u = inconclusive; x = no result given; ! = a repeat was not active; [ ] = dose if it differs, or a comment.
SMILES,Ecoli rRNA inh,FN deposition inh,PvdQ inh,PDI inh,Env fusion inh,ERp5 block
Cc1noc(C)c1NC(=O)Nc1cccc2c1O[C@H](CN(C)CC1CCCCC1)[C@@H](C)CN([C@H](C)CO)C2=O,-2.2,x,x,x,0.0[16.7 µM],-3.3
Clc1ccccc1C1=Nn2c(nnc2-c2ccncc2)SC1,x,11.5,-10.9,5.2,92.0*,x
CCOc1ccc2oc(C(=O)N(C)CCc3ccc(OC)c(OC)c3)c(C)c2c1,-13.5,-5.1,-8.1,-0.3,-22.5,-2.7
O=C(N/N=C/C1CC=CCC1)c1ccc(Cl)cc1O (configuration not stated),-28.8*,2.9,-12.8,-3.6,-14.4,-11.2
c1ccc(C[C@H]2CNCCN2CCc2cccc3ccccc23)cc1,-15.8,-2.4,17.6,6.6,29.3,6.3
C[C@@H]1CN([C@@H](C)CO)C(=O)c2cccc(N(C)C)c2O[C@@H]1CN(C)C(=O)Nc1ccccc1,5.2,1.6,x,x,x,-4.2
Cc1cccc(C)c1NC(=O)N1CCN(c2nc3ccccc3s2)CC1,x,2.9,-15.7,1.5,72.0*,x
O=C(NCCc1ccccc1)c1ccc2c(c1)OCCO2,x,-5.3,-12.9,-4.0,92.2*,3.8
CO[C@@H]1CN(C)C(=O)c2cc(NS(C)(=O)=O)ccc2OC[C@@H](C)N(Cc2cccnc2)C[C@@H]1C,0.7,-1.6,x,x,x,x
CC(C)C[C@@H](C)C(=O)N(Cc1ccccc1)c1ccccc1,-34.8*,6.2,-4.1,-5.3,14.4,-3.0
C[C@H](CO)N1C[C@H](C)[C@H](CN(C)Cc2ccccc2)Oc2ccc(NC(=O)Nc3cccc4ccccc34)cc2CC1=O,-2.8,x,x,x,60.2*[16.7 µM],-2.0
COc1ccc(NC(=O)Nc2ccc3c(c2)C(=O)N([C@@H](C)CO)C[C@H](C)[C@@H](CN(C)C)OCCCC[C@H](C)O3)cc1,1.2,x,x,x,-3.7[16.7 µM],2.5
O=C(NC1CCCCC1)C(c1cccs1)N(Cc1cccs1)C(=O)c1ccco1 (configuration not stated),x,-1.4,-7.6,1.2,83.6*,x
COc1ccccc1-c1ccc2n(c1=O)C[C@H]1[C@H](CO)[C@@H](C(=O)N(C)C)N(C(=O)c3cccnc3)[C@@H]21,4.2,x,x,x,x,3.1
CC(=O)Nc1cccc2c1O[C@@H](CN(C)S(C)(=O)=O)[C@@H](C)CN(C)C2=O,1.3,-1.0,x,x,x,x
C[C@@H]1CN([C@@H](C)CO)S(=O)(=O)c2ccc(Br)cc2O[C@@H]1CN(C)Cc1ccc2c(c1)OCO2,-34.5*!,0.6,x,x,9.6,1.0
Cc1c(O)ccc2c(CN3CCN(CCO)CC3)cc(=O)oc12,x,-5.6,-3.2,53.3*,-11.0,x
O=C(c1ccccc1)N1CCSc2sccc2C1=O,0.7,-0.7,-4.4,1.5,66.4*,4.9
Cc1cccc2cc3c(N)c(C#N)sc3nc12,x,-18.0,-9.8,-7.2,90.6*,x
O=S1(=O)CC(N2CCN(Cc3ccccc3F)CC2)CN1Cc1cn(Cc2cccc(Cl)c2)nn1 (configuration not stated),-24.2*,3.7,x,x,-3.6,6.3
CCc1cnc(N2[C@H](C#N)[C@@H](c3ccccc3C3=CCCC3)[C@@H]2CO)s1,-30.6,-2.3,x,x,x,x
Cc1ccc(NC(=O)c2ncn(CCCN3CCN(c4ncccn4)CC3)n2)cc1C,-4.1,0.9,-7.5,-7.0,u,2.0
CCC(=O)N(C)C[C@H]1Oc2cc(C#CC3CCCC3)ccc2S(=O)(=O)N([C@@H](C)CO)C[C@H]1C,-3.4,-2.9,x,x,-9.9[16.7 µM],9.8
CCN(CC(=O)Nc1cccc(OC)c1)CC(=O)Nc1ccccc1C,4.6,1.0,-1.6,-1.0,0.6,4.7
CC(C)NC(=O)N(C)C[C@@H]1Oc2ccc(NC(=O)Cc3cn(C)c4ccccc34)cc2C(=O)N([C@H](C)CO)C[C@H]1C,0.1,x,x,x,x,-4.3
SMILES,Ecoli rRNA inh,FN deposition inh,PvdQ inh,PDI inh,Env fusion inh,ERp5 block
O=C(O)CSCC(=O)N1CCc2c([nH]c3ccccc23)C1C(F)(F)F (configuration not stated),-0.2,-4.5,-14.9,-4.6,-5.9,-1.4
Cc1noc(C)c1NC(=O)N1C[C@@H](O)COC[C@@H]2O[C@H](CC(=O)N[C@H]3CCN(Cc4ccccc4)C3)CC[C@H]21,3.3,-3.9,x,x,x,x
COc1ccccc1/C=C/c1nc(S(=O)(=O)c2ccccc2)c(NCCN(C)C)o1,0.0,10.3,-6.5,-5.8,4.0,4.7
COc1ccc(NS(=O)(=O)c2nnc(NC(=O)c3ccccc3F)s2)cc1,-10.4*,7.4,1.9,21.7,14.4,2.3
COc1ccc(NC(=O)N(C)C[C@@H]2OCCCC[C@@H](C)Oc3ccc(NC(=O)C4CCCCC4)cc3C(=O)N([C@H](C)CO)C[C@@H]2C)cc1,2.6,x,x,x,-8.2[16.7 µM],-2.7
CCNC(=O)C[C@@H]1CC[C@H]2[C@H](COc3ccc(NC(=O)c4ccccc4Cl)cc3C(=O)N2C)O1,1.7,7.1,x,x,-11.2[16.7 µM],x
COc1ccc2[nH]c3c(N4CCC(O)(c5cccc(C(F)(F)F)c5)CC4)ncnc3c2c1,x,-10.2,1.0,7.7,100.1*,x
CCC(CC)C(=O)Nc1c(C(=O)N2CCN(c3ccccc3)CC2)oc2ccccc12,-30.4*,-1.4,-5.4,-2.6,6.8,-12.5
O=C(c1ccc(-c2ccccc2)c(F)c1)C1CCCN(CCCn2cccn2)C1 (configuration not stated),-22.2*,5.0,-5.7,-1.1,21.4,u
CCCCCCCn1ccc(=N)cc1,x,x,-16.5,0.4,x,x
O=C(Nc1nccs1)[C@H]1[C@H](CO)[C@H]2Cn3c(ccc(-c4ccccc4)c3=O)[C@H]2N1CC1CCCC1,-16.0,x,x,x,x,3.1
Cn1ccc(=O)c2cc([N+](=O)[O-])ccc21,-25.6*,x,x,1.9,-2.2,6.5
Cc1ccc(C(C(=O)NC2CCCCC2)N(C(=O)c2csnn2)C2CCCC2)o1 (configuration not stated),-0.6,-14.9,-1.9,-7.6,71.2*,2.4
C[C@@H]1CCCCO[C@@H](CN(C)C(=O)Nc2ccc3c(c2)OCO3)[C@H](C)CN([C@H](C)CO)C(=O)c2cc(NC(=O)C3CCCCC3)ccc2O1,-0.5,x,x,x,-15.0[16.7 µM],4.0
COc1ccc(NC(=O)Nc2ccc3c(c2)C(=O)N([C@H](C)CO)C[C@H](C)[C@@H](CN(C)C(=O)C2CCCCC2)OCCCC[C@H](C)O3)cc1,-2.9,x,x,x,-5.2[16.7 µM],29.6*
CO[C@@H]1CN(C)C(=O)c2cc(NC(=O)CC(F)(F)F)ccc2OC[C@H](C)N(C(C)=O)C[C@@H]1C,1.9,5.7,x,x,6.5[16.7 µM],0.9
CCc1cccc(C)c1N=Cc1c(O)c2ccccc2oc1=O,-24.1*,-1.2,-17.2,-3.8,13.6,5.4
Cc1ccc(S(=O)(=O)Nc2ccc3c(c2)C(=O)N([C@@H](C)CO)C[C@@H](C)[C@@H](CN(C)C(=O)CCC(F)(F)F)OCCCC[C@@H](C)O3)cc1,-0.5,1.6,x,x,13.7[16.7 µM],-0.9
Cc1nn(C)cc1NC(=O)C[C@@H]1CC[C@@H]2[C@@H](COc3ccc(NC(=O)C4CCC4)cc3C(=O)N2C)O1,-15.6*,-15.7,x,x,-4.1[16.7 µM],x
